Test results: ChEMBL document CHEMBL4680167, “Synthesis and SARs of dopamine derivatives as potential inhibitors of influenza virus PA endonuclease” (Eur J Med Chem, 2020)

How the values were obtained:
Influenza A virus [1] = assay: Antiviral activity against Influenza A virus (A/WSN/1933(H1N1)) infected in dog MDCK cells assessed as reduction in virus-induced cytopathic effect incubated for 48 hrs by MTT assay; assay type: functional, organism-based
How it was run: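 MDCK cells (DMEM, 10% FBS, 37 °C, 5% CO2) were seeded overnight and infected with 100 TCID50 (MOI 3.5×10^-3) of A/WSN/33 for 1 h. Compounds were added at increasing concentrations and cells were cultured about 48 h in FBS-free medium with 0.6 µg/mL TPCK-trypsin. Read-out was MTT, formazan dissolved in DMSO, A570, with CPE checked by microscopy. Triplicates; EC50 is the concentration giving 50% cell protection.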

[2] = Cytotoxicity against dog MDCK cells assessed as reduction in cell viability incubated for 48 hrs by MTT assay; assay type: cell-based, Canis lupus familiaris
How it was run: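 Uninfected MDCK cells were seeded overnight, then exposed to increasing compound concentrations or 0.1% DMSO blank for 48 h. Viability was read by MTT; CC50 is the concentration killing 50% of cells.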

[3] = Selectivity index, ratio of CC50 for dog MDCK cells to EC50 for Influenza A virus (A/WSN/1933(H1N1)) infected in dog MDCK cells; assay type: toxicity, cell-based; conditions: read-out: Ratio CC50/EC50
[4] = Inhibition of recombinant Influenza A virus (A/USA:Huston/AA/1945 H1N1)) N-terminal His6-tagged PA endonuclease using 6FAM-TGGCAATATCAGCTCCACA-MGBN DNA probe as substrate by TR-FRET assay
How it was run: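 Recombinant PA_N cleavage was followed by FRET on a TaqMan-like probe: 5'-FAM, 19 nucleotides, 3'-MGBNFQ quencher, excitation 492 nm. Cleavage frees FAM fluorescence. Percentage inhibition was plotted against log compound concentration; mean ± SD of eleven independent experiments.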

[5] = (§1) Binding affinity to recombinant Influenza A virus (A/USA:Huston/AA/1945 H1N1)) N-terminal His6-tagged PA endonuclease assessed as dissociation constant by SPR analysis
How it was run: (§2)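 For SPR, compounds were printed in 5 repeats on a photo-cross-linker chip. The surface was primed with HBS-EP (10 mM HEPES pH 7.0, 150 mM NaCl, 3 mM EDTA, 0.005% P20), then with running buffer (PBS, 5% DMSO). PA_N at 10, 20, 40, 80 and 160 nM in running buffer was injected 600 s at 0.5 µL/s, followed by 360 s dissociation.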

Influenza A virus [6] = assay: as §1; how it was run: as §2

## O=C(NCCc1ccc(O)c(O)c1)c1cc(O)c(O)c(O)c1
Influenza A virus [1]
  EC50: > 30 µM

## O=C(NCCc1ccc(O)c(O)c1)c1ccccc1O
Influenza A virus [1]
  EC50: > 30 µM

## O=C(NCCc1ccc(O)c(O)c1)c1ccc(O)cc1
Influenza A virus [1]
  EC50: 12.7 µM
[2]
  CC50 at 48 h: > 200 µM
[3]
  selectivity ratio: > 25.2

## O=C(Cc1ccc(O)c(O)c1)N1CCc2cc(O)c(O)cc2C1
Influenza A virus [1]
  EC50: 2.58 µM
[2]
  CC50 at 48 h: 151 µM
[3]
  selectivity ratio: 58.5
[4]
  EC50: 0.489 µM
[5]
  Kd: 0.0942 µM
Influenza A virus [6]
  Activity: Dose-dependent effect

## O=C(NCCc1ccc(O)c(O)c1)c1cccc(O)c1O
Influenza A virus [1]
  EC50: > 30 µM

## O=C1c2cc(=O)ccn2N([C@@H]2c3ccccc3SCc3c2ccc(F)c3F)[C@@H]2COCCN12
[5]
  Kd: 0.000208 µM

## O=C(Cc1ccc(O)c(O)c1)OCCc1ccc(O)c(O)c1 [BLAPSIN A]
Influenza A virus [1]
  EC50: > 30 µM

## O=C(O[C@@H]1Cc2c(O)cc(O)cc2O[C@@H]1c1cc(O)c(O)c(O)c1)c1cc(O)c(O)c(O)c1 [EPIGALOCATECHIN GALLATE]
Influenza A virus [1]
  EC50: 28.9 µM
[2]
  CC50 at 48 h: > 200 µM
[3]
  selectivity ratio: > 6.9
[4]
  EC50: 6.45 µM
[5]
  Kd: 0.956 µM

## O=C(CCc1ccc(O)c(O)c1)NCCc1ccc(O)c(O)c1
Influenza A virus [1]
  EC50: 4.94 µM
[2]
  CC50 at 48 h: > 200 µM
[3]
  selectivity ratio: > 64.8
[4]
  EC50: 0.842 µM

## O=C(c1ccc(O)c(O)c1)N1CCc2cc(O)c(O)cc2C1
Influenza A virus [1]
  EC50: 3.1 µM
[2]
  CC50 at 48 h: 133 µM
[3]
  selectivity ratio: 43
[4]
  EC50: 0.577 µM

## O=C(CCc1ccc(O)c(O)c1)N1CCc2cc(O)c(O)cc2C1
Influenza A virus [1]
  EC50: 18.6 µM
[2]
  CC50 at 48 h: 197 µM
[3]
  selectivity ratio: 10.6

## O=C(Cc1ccc(O)c(O)c1)NCCc1ccc(O)c(O)c1
Influenza A virus [1]
  EC50: 2.46 µM
[2]
  CC50 at 48 h: > 200 µM
[3]
  selectivity ratio: > 81.3
[4]
  EC50: 0.312 µM
[5]
  Kd: 0.0263 µM
Influenza A virus [6]
  Activity: Dose-dependent effect

## O=C(NCCc1ccc(O)c(O)c1)c1ccc(O)c(O)c1
Influenza A virus [1]
  EC50: 10.2 µM
[2]
  CC50 at 48 h: 154 µM
[3]
  selectivity ratio: 15

## Oc1ccc(CCNC(=S)Cc2ccc(O)c(O)c2)cc1O
Influenza A virus [1]
  EC50: 7.01 µM
[2]
  CC50 at 48 h: > 200 µM
[3]
  selectivity ratio: > 45.7
[4]
  EC50: 1.29 µM

## CCC(CC)[C@H](NC(C)=O)[C@@H]1[C@H](O)[C@@H](C(=O)O)C[C@H]1NC(=N)N [PERAMIVIR ANHYDROUS]
Influenza A virus [1]
  EC50: 5.26 µM
[2]
  CC50 at 48 h: > 200 µM
[3]
  selectivity ratio: > 38

## O=C(NCCc1ccc(O)c(O)c1)c1cccc(O)c1
Influenza A virus [1]
  EC50: 13.1 µM
[2]
  CC50 at 48 h: > 200 µM
[3]
  selectivity ratio: > 15.3
